Compound: NC(=O)c1ccc[n+]([C@@H]2O[C@H](COP(=O)([O-])OP(=O)(O)OC[C@H]3O[C@@H](n4cnc5c(N)ncnc54)[C@H](O)[C@@H]3O)[C@@H](O)[C@H]2O)c1
Experiment: In vitro inhibitory activity against pig heart cytoplasmic malate dehydrogenase (MDH),
Procedure, shortened: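 Pig heart enzymes (cytoplasmic MDH or LDH, from ammonium sulfate suspension) assayed in 0.05 M Tris HCl pH 9.0, with NAD as substrate; rates from NADH appearance by A340 (ε 6.22 mM⁻¹cm⁻¹) or fluorescence calibrated against NADH standards. Run at least in duplicate; kinetic constants from Lineweaver-Burk plots by linear regression.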

B1: Malate dehydrogenase, cytoplasmic (Sus scrofa), P11708 (protein)
chain: MSEPIRVLVTGAAGQIAYSLLYSIGNGSVFGKDQPIILVLLDITPMMGVLDGVLMELQDCALPLLKDVIATDKEEIAFKDLDVAILVGSMPRRDGMERKDLLKANVKIFKCQGAALDKYAKKSVKVIVVGNPANTNCLTASKSAPSIPKENFSCLTRLDHNRAKAQIALKLGVTSDDVKNVIIWGNHSSTQYPDVNHAKVKLQAKEVGVYEAVKDDSWLKGEFITTVQQRGAAVIKARKLSSAMSAAKAICDHVRDIWFGTPEGEFVSMGIISDGNSYGVPDDLLYSFPVTIKDKTWKIVEGLPINDFSREKMDLTAKELAEEKETAFEFLSSA
B1 was tested, and the Km was 33.9 µM.

From ChEMBL document CHEMBL1124735, “Dehydrogenase binding by tiazofurin anabolites” (J Med Chem, 1990)
